These results are taken from ChEMBL document CHEMBL1123867, “Anticonvulsant O-alkyl sulfamates. 2,3:4,5-Bis-O-(1-methylethylidene)-beta-D-fructopyranose sulfamate and related compounds” (1987).

Assay [1] relates to Mus musculus. Description: Anticonvulsant activity by using a standard maximal electroshock test (MEST) in mice, by 100 mg/kg intraperitoneal administration of the compound; I=inactive. It counts as functional, organism-based. Also noted: dose 100 mg/kg. The essentials:
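Threshold electroshock: 8-mA current (60 Hz, 0.25 s) via ear-clip electrodes, the CS97 in these mice, induced hind-limb tonic extension; inhibition scored as activity. Mice given drug intraperitoneally in aqueous solution or suspension (ca. 0.1% Tween 80, distilled water). Tested at 30 min, sometimes also 240 min; ten mice per time point.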
A general note: Protection in the maximal electroshock model is a classic sign of anticonvulsant action.

Assay [2] has as its system Mus musculus. Description: Anticonvulsant activity by using a standard maximal electroshock test (MES) in mice, by 100 mg/kg intraperitoneal administration of the compound; I=inactive, 0-10% block. It counts as functional, organism-based. Also noted: dose 100 mg/kg. The essentials:
(§1)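 Supramaximal electroshock: 50-mA current (60 Hz, 0.20 s) via corneal electrodes induced hind-limb tonic extension; inhibition of this component scored as activity. Mice dosed ip and/or po in aqueous solution or suspension (ca. 0.1% Tween 80, distilled water). Tested at 30, 60, 120 and 240 min (sometimes 45 min); ten mice per time point.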

The subject of assay [3] is Mus musculus. Description: Anticonvulsant activity by using a standard maximal electroshock test (MES) in mice, by 200 mg/kg peroral administration of the compound; I=inactive, 0-10% block. Format: functional, organism-based. Also noted: dose 200 mg/kg. The method, boiled down:
as §1

Assay [4] has as its system Mus musculus. Description: Percentage block of the hind-limb tonic-extensor seizure was determined after application of an electric shock to mice for 60 min followed by 100 mg/kg intraperitoneal dose. Format: functional. The essentials:
as §1

Assay [5] relates to Mus musculus. Description: Percentage block of the hind-limb tonic-extensor seizure was determined after application of an electric shock to mice for 120 min followed by 200 mg/kg peroral dose. It counts as functional. To be noted: route oral. The method, boiled down: as §1
Assay [6] concerns Mus musculus. Description: Percentage block of the hind-limb tonic-extensor seizure was determined after application of an electric shock to mice for 30 min followed by 100 mg/kg intraperitoneal dose. It counts as functional. The method, boiled down:
as §1

The subject of assay [7] is Mus musculus. Description: Percentage block of the hind-limb tonic-extensor seizure was determined after application of an electric shock to mice for 30 min followed by 200 mg/kg peroral dose. Format: functional. To be noted: route oral. The method, boiled down:
as §1

The test system of assay [8] is Mus musculus. Description: Percentage block of the hind-limb tonic-extensor seizure was determined after application of an electric shock to mice for 240 min followed by 100 mg/kg intraperitoneal dose. Format: functional. The method, boiled down: as §1
Assay [9] deals with Mus musculus. Description: Percentage block of the hind-limb tonic-extensor seizure was determined after application of an electric shock to mice for 240 min followed by 200 mg/kg peroral dose. To be noted: route oral. It counts as functional. The essentials:
as §1

The subject of assay [10] is Mus musculus. Description: Percentage block of the hind-limb tonic-extensor seizure was determined after application of an electric shock to mice for 60 min followed by 200 mg/kg peroral dose. It counts as functional. As to conditions: route oral. The essentials:
(§2)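 Mouse MES test: supramaximal seizure from a 50-mA current (60 Hz, 0.20-s) through corneal electrodes. […] Ten mice per time point. Compound given in aqueous solution or in suspension in ca. 0.1% Tween 80 and distilled water. Free food and water except during testing.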

Assay [11] has as its system Mus musculus. Description: Anticonvulsant activity by using a standard maximal electroshock test (MES) in mice, by intraperitoneal administration of the compound. Format: functional. As to conditions: ip. The method, boiled down: as §1
Assay [12] deals with Mus musculus. Description: Anticonvulsant activity following p.o. administration by standard maximal electroshock test in mice. It counts as functional. To be noted: po. The method, boiled down:
as §1

For assay [13], the system named is Mus musculus. Description: Percentage block of the hind-limb tonic-extensor seizure was determined after application of an electric shock to mice for 30 min followed by 50 mg/kg intraperitoneal dose. Format: functional. The essentials:
as §1

In assay [14] the test system is Mus musculus. Description: Percentage block of the hind-limb tonic-extensor seizure was determined after application of an electric shock to mice for 60 min followed by 50 mg/kg intraperitoneal dose. Format: functional. The method, boiled down:
as §2

For assay [15], the system named is Mus musculus. Description: Percentage block of the hind-limb tonic-extensor seizure was determined after application of an electric shock to mice for 120 min followed by 100 mg/kg peroral dose. It counts as functional. As to conditions: route oral. The method, boiled down:
as §1

For assay [16], the system named is Mus musculus. Description: Percentage block of the hind-limb tonic-extensor seizure was determined after application of an electric shock to mice for 30 min followed by 100 mg/kg peroral dose. It counts as functional. As to conditions: route oral. The method, boiled down:
as §1

Assay [17] deals with Mus musculus. Description: Percentage block of the hind-limb tonic-extensor seizure was determined after application of an electric shock to mice for 120 min followed by 50 mg/kg intraperitoneal dose. Format: functional. The method, boiled down:
as §1

Assay [18] has as its system Mus musculus. Description: Percentage block of the hind-limb tonic-extensor seizure was determined after application of an electric shock to mice for 240 min followed by 100 mg/kg peroral dose. It counts as functional. As to conditions: route oral. The essentials:
as §1

The test system of assay [19] is Mus musculus. Description: Percentage block of the hind-limb tonic-extensor seizure was determined after application of an electric shock to mice for 240 min followed by 50 mg/kg intraperitoneal dose. Format: functional. The method, boiled down:
as §1

For assay [20], the system named is Mus musculus. Description: Percentage block of the hind-limb tonic-extensor seizure was determined after application of an electric shock to mice for 60 min followed by 100 mg/kg peroral dose. It counts as functional. As to conditions: route oral. The method, boiled down:
as §2

In assay [21] the test system is Mus musculus. Description: Percentage block of the hind-limb tonic-extensor seizure was determined after application of an electric shock to mice for 120 min followed by 100 mg/kg intraperitoneal dose. It counts as functional. The method, boiled down:
as §1

Assay [22] has as its system Mus musculus. Description: Percentage block of the hind-limb tonic-extensor seizure was determined after application of an electric shock to mice for 60 min followed by 200 mg/kg intraperitoneal dose. It counts as functional. The method, boiled down:
as §2

Assay [23] concerns Mus musculus. Description: Percentage block of the hind-limb tonic-extensor seizure was determined after application of an electric shock to mice for 60 min followed by 400 mg/kg peroral dose. It counts as functional. As to conditions: route oral. The method, boiled down:
as §2

Assay [24] has as its system Mus musculus. Description: Percentage block of the hind-limb tonic-extensor seizure was determined after application of an electric shock to mice for 120 min followed by 200 mg/kg intraperitoneal dose. It counts as functional. The essentials:
as §1

For assay [25], the system named is Mus musculus. Description: Percentage block of the hind-limb tonic-extensor seizure was determined after application of an electric shock to mice for 120 min followed by 400 mg/kg peroral dose. To be noted: route oral. It counts as functional. The method, boiled down:
as §1

Assay [26] has as its system Mus musculus. Description: Percentage block of the hind-limb tonic-extensor seizure was determined after application of an electric shock to mice for 30 min followed by 200 mg/kg intraperitoneal dose. It counts as functional. The essentials:
as §1

Assay [27] concerns Mus musculus. Description: Percentage block of the hind-limb tonic-extensor seizure was determined after application of an electric shock to mice for 30 min followed by 400 mg/kg peroral dose. Format: functional. As to conditions: route oral. The essentials:
as §1

Assay [28] concerns Mus musculus. Description: Percentage block of the hind-limb tonic-extensor seizure was determined after application of an electric shock to mice for 240 min followed by 200 mg/kg intraperitoneal dose. It counts as functional. The method, boiled down:
as §1

Assay [29] relates to Mus musculus. Description: Percentage block of the hind-limb tonic-extensor seizure was determined after application of an electric shock to mice for 240 min followed by 400 mg/kg peroral dose. As to conditions: route oral. It counts as functional. The essentials: as §1
The test system of assay [30] is Mus musculus. Description: Anticonvulsant activity by using a standard maximal electroshock test (MES) in mice, by 100 mg/kg intraperitoneal administration of the compound; i =inactive. Format: functional, organism-based. More on the design: dose 100 mg/kg. The method, boiled down:
as §1

Structures are written as SMILES. Active and inactive are the calls of the source.

Usually ED50 stands for the midpoint of the dose-response relation. Consider `CC1(C)OC2C3OC(C)(C)O[C@]3(COC(N)=O)OC[C@H]2O1` (stereo partly specified), for which the ED50 entry in [1] is “inactive”.
Turning to `CC1(C)OC2[C@H](O)[C@H](O)CO[C@@]2(COS(N)(=O)=O)O1` (stereo partly specified), the ED50 entry in assay [2] and in assay [3] was “inactive” each time. The Block in assay [4], in assay [5], in [6], in assay [7], in assay [8] and in assay [9] was 0% throughout. For the same compound, the Block in assay [10] amounted to 0%.
In the case of `NS(=O)(=O)OCC1CCc2ccccc2C1` (stereo unspecified), the 50% effective dose (ED50) in [11] was 56 mg/kg; in [12], 82 mg/kg. The Block in assay [13] turned out to be 30%; in assay [14] it was 50%; in assay [15], 80%; in [16], 80%; in assay [17], 0%; in assay [18] it was 30%. Also, the Block in assay [19] was found to be 0%; in [20], 80%.
With `CC1(C)OC2C3OC(C)(C)O[C@]3(COS(=O)(=O)Nc3ccccc3)OC[C@H]2O1` (stereo partly specified), the ED50 result in [2] and in assay [3] was “inactive” in each case. In addition, the Block in [4], in assay [21], in [5], in assay [6], in assay [7] and in [8] was 0% each time. Moreover, the Block in assay [9] and in assay [10] was 0% in each case.
Turning to `CC1(COS(N)(=O)=O)CCCCC1`, the ED50 in [11] was 270 mg/kg; in assay [12], around 400 mg/kg. The Block is listed as 30% in [22]; 40% in assay [23]; 20% in assay [24]; 80% in assay [25]; 30% in [26]; 50% in assay [27]. The values for the Block in assay [28] and in assay [29] were 20% and 30%, respectively.
On to `COC1(COS(N)(=O)=O)OC(CO)[C@@H](O)C1O` (stereo partly specified), for which the ED50 entry in [30] is “inactive”.
